Source: ChEMBL document CHEMBL1141802, “Sesquiterpenoid metabolites with antiplasmodial activity from a Caribbean gorgonian coral, Eunicea sp” (J Nat Prod, 2005)
≈ marks a conversion by molar mass, not a printed value. Calls of active or inactive are those of the source. The rule behind the calls is not given here.

Experiments:
[1] = Cytotoxicity against human […] cells; type: functional, cell-based
[2] = system: MCF7; assay: Cytotoxicity against human MCF7 cells; type: functional, cell-based
[3] = system: CCRF-CEM; assay: Cytotoxicity against human CCRF-CEM cells; type: functional, cell-based
[4] = system: Plasmodium falciparum; assay: Antimalarial activity against chloroquine-resistant Plasmodium falciparum W2 by Picogreen dye fluorimetry; type: functional, organism-based
Summary of the method: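 Fluorometric growth-inhibition assay on chloroquine-resistant W2 strain, detecting parasite DNA by PicoGreen intercalation. Result expressed as IC50 in μg/mL.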

[5] = system: MOLT-4; assay: Cytotoxicity against human MOLT4 cells; type: functional, cell-based
[6] = system: HL-60(TB); assay: Cytotoxicity against human HL-60(TB) cells; type: functional, cell-based
[7] = system: Mycobacterium tuberculosis; assay: Antimicrobial activity against Mycobacterium tuberculosis H37Rv at 6.25 ug/mL; type: functional, organism-based
[8] = system: M-phase inducer phosphatase (Cdc25); assay: Inhibition of Cdc25
[9] = target: Cyclin-dependent kinase 1/cyclin B1 (Homo sapiens) (UniProt P06493+P14635); assay: Inhibition of Cdc2/cyclin B
Cyclin-dependent kinase 1/cyclin B1 (Homo sapiens), sequence (P06493 whole entry, looked up): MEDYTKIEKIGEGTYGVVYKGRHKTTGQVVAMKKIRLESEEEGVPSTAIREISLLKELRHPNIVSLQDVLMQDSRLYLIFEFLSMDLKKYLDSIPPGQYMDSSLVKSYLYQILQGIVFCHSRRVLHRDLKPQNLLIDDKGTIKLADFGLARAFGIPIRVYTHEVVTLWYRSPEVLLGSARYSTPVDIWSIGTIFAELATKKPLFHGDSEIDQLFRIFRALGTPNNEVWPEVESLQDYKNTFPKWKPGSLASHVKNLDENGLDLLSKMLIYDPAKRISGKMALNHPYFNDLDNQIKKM
Cyclin-dependent kinase 1/cyclin B1 (Homo sapiens), sequence (P14635 whole entry, looked up): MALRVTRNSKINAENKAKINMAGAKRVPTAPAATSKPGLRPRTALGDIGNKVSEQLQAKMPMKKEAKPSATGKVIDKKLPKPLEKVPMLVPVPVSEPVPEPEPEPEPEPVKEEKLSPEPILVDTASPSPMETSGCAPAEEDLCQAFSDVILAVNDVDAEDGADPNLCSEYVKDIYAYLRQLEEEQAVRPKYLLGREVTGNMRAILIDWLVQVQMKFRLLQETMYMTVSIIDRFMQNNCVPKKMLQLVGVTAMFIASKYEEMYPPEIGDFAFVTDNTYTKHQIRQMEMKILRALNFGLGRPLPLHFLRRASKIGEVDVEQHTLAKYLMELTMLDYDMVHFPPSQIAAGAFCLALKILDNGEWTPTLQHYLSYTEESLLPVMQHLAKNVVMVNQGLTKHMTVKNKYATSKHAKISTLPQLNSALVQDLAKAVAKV

Row | Compound | IC50 [4] [µg/mL] | Activity [7] | further results
1 | C=C1CC[C@@H]2[C@H](/C=C(\C)CC[C@@H]1O)OC(=O)[C@H]2C | 18 (≈ 71.9 µM) |  | IC50 [1]: 90.4 µg/mL (≈ 361 µM); IC50 [2]: 82.2 µg/mL (≈ 328 µM); IC50 [3]: 31.3 µg/mL (≈ 125 µM); IC50 [5]: 19.6 µg/mL (≈ 78.3 µM); IC50 [6]: 51.5 µg/mL (≈ 206 µM)
2 | C=C[C@@]1(C)CCC2=C(C)C(=O)O[C@H]2[C@@H]1C(=C)C | > 50 |  | 
3 | C=C[C@@]1(C)CC[C@@H](C(C)=O)[C@@H](OC(=O)/C=C/C(C)(C)O)[C@@H]1C(=C)C |  | inactive | 
4 | C=C1CC[C@@H](C(C)=O)[C@@H](OC(=O)/C=C/C(C)(C)O)/C=C(\C)CCC1=O | 16 (≈ 45.9 µM) | inactive | Activity [8]: inactive; Activity [9]: inactive
5 | C=C1CC[C@H](O)[C@@]2(C)CC[C@@H]3[C@@H](OC(=O)[C@H]3C)[C@H]12 | 14 (≈ 55.9 µM) | inactive | 
6 | C=C1CC[C@@H](C(C)=O)[C@@H](OC(=O)/C=C/C(C)(C)O)/C=C(\C)CC[C@@H]1O | 14 (≈ 39.9 µM) |  | Activity [8]: inactive; Activity [9]: inactive
7 | C=C1CC[C@H](O)[C@@]2(C)CC[C@@H](C(C)=O)[C@@H](OC(=O)/C=C/C(C)(C)O)[C@H]12 | 10 (≈ 28.5 µM) | inactive | 
